From ChEMBL document CHEMBL1130199, “Differentiation between partial agonists and neutral 5-HT1B antagonists by chemical modulation of 3-[3-(N,N-dimethylamino)propyl]-4-hydroxy- N-[4-(pyridin-4-yl)phenyl]benzamide (GR-55562)” (J Med Chem, 1997) come the findings set out here.

Assay [1] is described as follows: Antagonism of the zolmitriptan-mediated response tested at 10 uM. The format is functional. Put shortly: (§1)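 Membranes of C6-glia cells stably expressing h5-HT1B were preincubated with zolmitriptan concentration series, with or without antagonist (1 μM or 10 μM), in 20 mM Hepes pH 7.4 containing 30 μM GDP, 100 mM NaCl, 3 mM MgCl2 and 0.2 mM ascorbic acid, 30 min at 25 °C. [35S]GTPγS (500 pM) was then added for 30 min. pA2 was derived from concentration ratios. Mean ± SD of 2–4 experiments, each in triplicate.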

For assay [2], the target named is T1, 5-hydroxytryptamine receptor 1B (Homo sapiens, UniProt P28222). Nature of the assay: Binding affinity for 5-hydroxytryptamine 1B receptor in C6-glial transfected cell type using [3H]GR-125743 as radioligand. In a few lines:
(§2)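 Radioligand binding on membranes from HeLa/HA7 cells (h5-HT1A), transfected Cos-7 cells (h5-HT1D) or C6-glia cells stably transfected with h5-HT1B. Values are mean or mean ± SD of 2–3 independent experiments, each in triplicate.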

The target in assay [3] is 5-hydroxytryptamine receptor 1D (Homo sapiens, UniProt P28221). Description: Binding affinity for 5-hydroxytryptamine 1D receptor in Cos-7 transfected cell type using [3H]5-CT as radioligand. In a few lines:
as §2

In assay [4] the target is T2, 5-hydroxytryptamine receptor 1A (Homo sapiens, UniProt P08908).
T2 sequence (P08908 whole entry): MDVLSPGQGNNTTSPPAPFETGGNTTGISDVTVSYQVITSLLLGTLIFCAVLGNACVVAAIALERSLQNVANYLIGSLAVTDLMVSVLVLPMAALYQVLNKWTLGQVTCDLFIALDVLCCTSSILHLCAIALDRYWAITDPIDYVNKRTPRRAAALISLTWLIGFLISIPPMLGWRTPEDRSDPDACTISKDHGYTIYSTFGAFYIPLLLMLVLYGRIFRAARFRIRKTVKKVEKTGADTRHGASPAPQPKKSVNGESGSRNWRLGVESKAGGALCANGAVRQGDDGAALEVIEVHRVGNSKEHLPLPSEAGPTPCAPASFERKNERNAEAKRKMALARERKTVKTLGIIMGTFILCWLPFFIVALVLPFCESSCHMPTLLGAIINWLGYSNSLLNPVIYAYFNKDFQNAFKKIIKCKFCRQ
Description: Binding affinity for 5-hydroxytryptamine 1A receptor in HeLa transfected cell type using [3H]8-OH-DPAT as radioligand. In a few lines:
as §2

Assay [5] addresses T1, 5-hydroxytryptamine receptor 1B. Description: Binding affinity for 5-hydroxytryptamine 1B receptor in C6-glial transfected cell type using [3H]5-CT as radioligand. Put shortly: as §2
Assay [6] has the same target. Nature of the assay: Intrinsic activity for Antagonism of 5-hydroxytryptamine 1B receptor-mediated stimulation of [35S]GTP gamma S binding. The format is functional. In a few lines: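 [35S]GTPγS binding to C6-glia/h5-HT1B membranes (20–120 μg protein) in 20 mM Hepes pH 7.4 with 30 μM GDP, 100 mM NaCl, 3 mM MgCl2 and 0.2 mM ascorbate. Compound was incubated 30 min at 25 °C, then 500 pM [35S]GTPγS was added for 30 min. Emax is given as % of the response to 10 μM 5-HT, and EC50 is relative to each compound's own maximum. Mean ± SD of 2–4 experiments, each in triplicate.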
For orientation: GTPγS resists hydrolysis and so accumulates on activated G proteins.

Assay [7] can be described thus: Antagonism of the zolmitriptan-mediated response tested at 1 uM. The assay is classed as functional. Put shortly:
as §1

Assay [8] is described as follows: Determined KB value of the compound. The format is functional. Put shortly:
as §1

T1 sequence (P28222 whole entry): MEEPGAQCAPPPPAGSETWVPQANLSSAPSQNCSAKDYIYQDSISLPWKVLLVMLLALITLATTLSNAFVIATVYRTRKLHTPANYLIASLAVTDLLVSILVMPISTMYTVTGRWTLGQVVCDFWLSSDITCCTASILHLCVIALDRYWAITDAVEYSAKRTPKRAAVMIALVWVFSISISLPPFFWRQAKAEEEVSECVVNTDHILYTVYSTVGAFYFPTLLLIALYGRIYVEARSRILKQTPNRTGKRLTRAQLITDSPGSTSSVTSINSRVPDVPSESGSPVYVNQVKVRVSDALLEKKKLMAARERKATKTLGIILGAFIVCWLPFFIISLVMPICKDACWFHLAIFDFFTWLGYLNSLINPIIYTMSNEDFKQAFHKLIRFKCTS
Sequence of 5-hydroxytryptamine receptor 1D (P28221 whole entry): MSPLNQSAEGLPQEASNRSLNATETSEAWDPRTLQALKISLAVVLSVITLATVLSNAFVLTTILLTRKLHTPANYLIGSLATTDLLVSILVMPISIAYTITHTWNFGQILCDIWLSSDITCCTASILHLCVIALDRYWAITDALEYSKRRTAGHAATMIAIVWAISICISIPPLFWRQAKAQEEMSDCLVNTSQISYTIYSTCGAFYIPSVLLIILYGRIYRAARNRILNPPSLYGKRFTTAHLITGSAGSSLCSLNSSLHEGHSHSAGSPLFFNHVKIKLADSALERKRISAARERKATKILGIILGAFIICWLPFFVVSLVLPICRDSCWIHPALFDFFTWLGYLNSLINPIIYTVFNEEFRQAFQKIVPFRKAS

Broadly, the EC50 is the concentration giving half of the maximal effect. Low values mean higher potency in that assay, high ones lower potency in that assay. In general, Ki refers to a dissociation constant, usually derived from enzyme kinetics or from competition with a known ligand. A low value points to higher affinity. As for `COc1ccc(C(=O)Nc2ccc(-c3ccncc3)cc2)cc1C#CCN(C)C`, a half-maximal effect in assay [1] (EC50) was put at 837 nM. The inhibition constant Ki is 22.3 nM in assay [2], 1200 nM in assay [3], above 1000 nM in assay [4] and 16.2 nM in assay [5]. The Activity in assay [6] worked out at 32.3.
For `COc1ccc(C(=O)Nc2ccc(-c3ccncc3)cc2)cc1/C=C/CN(C)C`, in assay [1], the EC50 amounted to 4300 nM. The Ki in assay [2] is 18.8 nM; in assay [3] it was 560 nM; in assay [4] it was above 1000 nM; in assay [5] it was 13.6 nM. The same compound came in with an Activity in assay [6] of 23.
In the case of `COc1ccc(C(=O)Nc2ccc(-c3ccncc3)cc2)cc1CCCN(C)C`, the inhibitory constant (Ki) in assay [2] was 15.4 nM; in assay [3], 540 nM; in assay [4], above 1000 nM; in assay [5] it was 70.1 nM. Further, the concentration for a half-maximal effect (EC50) in assay [7] came out at 2850 nM. Further, in assay [6], the Activity was 4. The same compound registered a Kb in assay [8] of 22.7 nM.
With `COc1ccc(C(=O)Nc2ccc(-c3ccncc3)cc2)cc1C=CCN(C)C`, the Ki in assay [2] was determined as 6.1 nM; in assay [3] it was 169 nM; in assay [4], 633 nM; in assay [5], 19 nM. In assay [7], this compound displayed an EC50 of 3300 nM. Moreover, in assay [6], the Activity was 2.3. In assay [8], this compound displayed a Kb of 19.4 nM.
For the compound `CN(C)CCCc1cc(C(=O)Nc2ccc(-c3ccncc3)cc2)ccc1O` [GR-55562], the Ki in assay [2] stood at 14 nM; in assay [3], 700 nM; in assay [4], 842 nM; in assay [5], 12.1 nM. Further, the EC50 in assay [7] was found to be 3000 nM. Besides, the Activity in assay [6] was -3.7. Moreover, the Kb in assay [8] was 21.3 nM.
